From ChEMBL document CHEMBL1140127, “Enantiomeric propanolamines as selective N-methyl-D-aspartate 2B receptor antagonists” (J Med Chem, 2008)
Activity calls are given as the source filed them. The calls are words filed in the database; no cut-off is given here.

What was measured:
[1] = target: Glutamate receptor 2 (Rattus norvegicus) (UniProt P19491); test: Inhibition of rat recombinant GluR2/GluR3 expressed in Xenopus oocytes assessed as inhibition of kainate-induced evoked current at 3 uM by two electrode voltage clamp method; format: cell-based; settings: Oocyte
Chain of Glutamate receptor 2 (Rattus norvegicus) (P19491 whole entry): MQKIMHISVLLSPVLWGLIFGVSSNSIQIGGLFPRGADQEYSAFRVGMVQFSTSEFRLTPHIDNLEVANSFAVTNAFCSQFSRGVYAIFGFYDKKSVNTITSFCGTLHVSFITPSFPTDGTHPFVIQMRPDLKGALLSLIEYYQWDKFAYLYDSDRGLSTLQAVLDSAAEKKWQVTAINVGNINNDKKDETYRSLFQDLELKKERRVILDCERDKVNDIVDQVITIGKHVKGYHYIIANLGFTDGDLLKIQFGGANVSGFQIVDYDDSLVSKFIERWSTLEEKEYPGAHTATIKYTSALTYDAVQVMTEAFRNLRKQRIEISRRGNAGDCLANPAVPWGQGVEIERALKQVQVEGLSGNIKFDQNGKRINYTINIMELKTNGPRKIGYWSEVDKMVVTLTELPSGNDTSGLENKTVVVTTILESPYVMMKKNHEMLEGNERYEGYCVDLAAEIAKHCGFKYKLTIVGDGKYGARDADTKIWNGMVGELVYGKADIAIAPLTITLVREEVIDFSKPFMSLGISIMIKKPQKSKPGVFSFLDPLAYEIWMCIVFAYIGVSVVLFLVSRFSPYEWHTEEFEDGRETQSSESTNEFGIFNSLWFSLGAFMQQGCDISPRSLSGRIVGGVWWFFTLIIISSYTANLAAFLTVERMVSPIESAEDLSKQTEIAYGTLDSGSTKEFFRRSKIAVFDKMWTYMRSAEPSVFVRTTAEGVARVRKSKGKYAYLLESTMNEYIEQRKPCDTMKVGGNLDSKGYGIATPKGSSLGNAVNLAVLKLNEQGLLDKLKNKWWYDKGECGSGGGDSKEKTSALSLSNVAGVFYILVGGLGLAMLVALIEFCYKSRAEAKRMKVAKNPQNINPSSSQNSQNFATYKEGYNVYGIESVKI
Summary of the method: (§1)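 Xenopus oocytes injected with 5–10 ng rat receptor cRNA and kept in Barth's solution at 18 °C. Two-electrode voltage clamp at −40 mV and 23 °C, 2–7 days after injection, in 90 NaCl/1 KCl/10 HEPES/0.5 BaCl2 mM at pH 7.3 or 7.6. Agonists: 50 μM kainate for GluR3, GluR4 and GluR2/3; 3 nM domoate for GluR6; 100 μM AMPA for GluR6/KA1. Current expressed as % of control; paired t test.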

[2] = Inhibition of N-type calcium channel
[3] = target: Sodium-dependent serotonin transporter (Homo sapiens, UniProt P31645); test: Binding affinity to serotonin transporter
Chain of Sodium-dependent serotonin transporter (P31645 whole entry): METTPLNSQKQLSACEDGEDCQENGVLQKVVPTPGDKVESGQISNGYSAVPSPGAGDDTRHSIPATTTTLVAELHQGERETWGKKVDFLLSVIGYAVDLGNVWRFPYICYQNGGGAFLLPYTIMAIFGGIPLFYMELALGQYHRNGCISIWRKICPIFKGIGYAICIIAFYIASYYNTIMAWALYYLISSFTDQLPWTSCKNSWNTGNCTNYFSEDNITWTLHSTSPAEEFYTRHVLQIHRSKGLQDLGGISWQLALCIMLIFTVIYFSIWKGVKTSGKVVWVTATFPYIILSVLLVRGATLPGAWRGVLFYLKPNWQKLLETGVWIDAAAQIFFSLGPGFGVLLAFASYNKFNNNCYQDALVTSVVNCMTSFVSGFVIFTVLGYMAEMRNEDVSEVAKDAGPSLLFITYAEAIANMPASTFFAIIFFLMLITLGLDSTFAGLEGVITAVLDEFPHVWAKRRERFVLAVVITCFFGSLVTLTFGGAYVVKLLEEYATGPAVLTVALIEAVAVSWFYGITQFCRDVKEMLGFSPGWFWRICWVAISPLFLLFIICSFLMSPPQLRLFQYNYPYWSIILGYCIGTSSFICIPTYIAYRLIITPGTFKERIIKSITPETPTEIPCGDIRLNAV

Rattus norvegicus [4] = test: Effect on locomotor activity in Sprague-Dawley rat at 300 mg/kg, ip; format: functional, organism-based; set-up: dose 300 mg/kg
Summary of the method: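 Sprague–Dawley rats, 100–200 g, habituated to the room for ≥30 min. Basal activity recorded for 1 h in infrared photobeam activity chambers. Animals then dosed ip and returned to the chamber for 2 h; total horizontal activity recorded. Daily controls were vehicle (negative) and 0.3 mg/kg MK-801 ip in saline (positive). ANOVA with Dunnett's post hoc test.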

[5] = target: Glutamate receptor ionotropic, kainate 2 (Rattus norvegicus) (UniProt P42260); test: Inhibition of rat recombinant GluR6 expressed in Xenopus oocytes assessed as inhibition of domoate-induced evoked current at 3 uM by two electrode voltage clamp method; format: cell-based; settings: Oocyte; summary of the method: as §1
Chain of Glutamate receptor ionotropic, kainate 2 (Rattus norvegicus) (P42260 whole entry): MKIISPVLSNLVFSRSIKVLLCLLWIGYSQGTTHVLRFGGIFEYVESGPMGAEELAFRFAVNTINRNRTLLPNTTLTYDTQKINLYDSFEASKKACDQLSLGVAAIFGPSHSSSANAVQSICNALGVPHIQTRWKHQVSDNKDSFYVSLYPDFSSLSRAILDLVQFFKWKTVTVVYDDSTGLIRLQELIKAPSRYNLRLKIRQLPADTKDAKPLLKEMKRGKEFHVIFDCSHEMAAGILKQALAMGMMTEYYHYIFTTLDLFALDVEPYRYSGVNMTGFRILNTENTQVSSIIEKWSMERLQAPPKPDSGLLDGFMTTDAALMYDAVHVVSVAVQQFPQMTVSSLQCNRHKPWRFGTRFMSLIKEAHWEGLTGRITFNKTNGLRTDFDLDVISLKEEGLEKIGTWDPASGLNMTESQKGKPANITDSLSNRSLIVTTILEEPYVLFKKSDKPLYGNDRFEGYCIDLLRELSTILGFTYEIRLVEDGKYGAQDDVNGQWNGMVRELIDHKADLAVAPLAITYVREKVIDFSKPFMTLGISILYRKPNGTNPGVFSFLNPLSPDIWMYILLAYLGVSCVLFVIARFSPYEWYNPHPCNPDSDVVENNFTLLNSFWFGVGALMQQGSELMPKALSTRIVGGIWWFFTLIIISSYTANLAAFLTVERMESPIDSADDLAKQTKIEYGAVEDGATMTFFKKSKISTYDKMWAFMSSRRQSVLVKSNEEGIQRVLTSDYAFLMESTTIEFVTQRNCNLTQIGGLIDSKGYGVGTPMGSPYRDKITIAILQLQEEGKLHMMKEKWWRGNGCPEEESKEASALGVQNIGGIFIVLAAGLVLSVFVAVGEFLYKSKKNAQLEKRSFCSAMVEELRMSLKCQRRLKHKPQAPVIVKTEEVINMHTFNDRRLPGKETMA

[6] = Protein binding in mouse plasma; format: ADME, cell-free; settings: read-out: PPB (converted)
[7] = target: Glutamate NMDA receptor; GRIN1/GRIN2B (Homo sapiens) (UniProt Q05586+Q13224); test: Inhibition of human NR1/NR2B receptor
[8] = target: Ionotropic glutamate receptor NMDA 1/2D (Rattus norvegicus) (UniProt P35439+Q62645); test: Inhibition of rat recombinant NR1/NR2D receptor expressed in Xenopus oocytes assessed as inhibition of glutamate and glycine-induced evoked current at 3uM by two electrode voltage clamp method; format: cell-based; settings: Oocyte
[9] = target: Adrenergic receptor alpha-2 (Rattus norvegicus, UniProt P22086+P19328+P22909); test: Binding affinity to alpha2 adrenergic receptor in rat brain; format: tissue-based
[10] = target: T1, Adrenergic receptor alpha-1 (Rattus norvegicus, UniProt P15823+P23944+P43140); test: Displacement of [3H]prazosin from alpha1 adrenergic receptor in rat brain; format: tissue-based
T1 sequence (P15823 whole entry): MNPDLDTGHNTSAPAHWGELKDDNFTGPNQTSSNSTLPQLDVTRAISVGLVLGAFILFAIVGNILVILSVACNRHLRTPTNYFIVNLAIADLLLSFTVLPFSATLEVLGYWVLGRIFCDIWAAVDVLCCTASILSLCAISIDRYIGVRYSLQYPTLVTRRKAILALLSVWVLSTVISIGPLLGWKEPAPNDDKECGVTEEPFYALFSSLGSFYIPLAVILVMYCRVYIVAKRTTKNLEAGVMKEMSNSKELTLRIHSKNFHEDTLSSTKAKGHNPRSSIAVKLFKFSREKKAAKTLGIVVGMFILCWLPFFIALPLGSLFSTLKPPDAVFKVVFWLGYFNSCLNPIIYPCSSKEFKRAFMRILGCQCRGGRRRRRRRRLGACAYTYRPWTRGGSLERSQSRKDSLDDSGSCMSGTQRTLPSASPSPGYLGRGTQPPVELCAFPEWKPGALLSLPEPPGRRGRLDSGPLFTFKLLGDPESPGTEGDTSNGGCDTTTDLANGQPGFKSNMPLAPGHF
T1 sequence (P23944 whole entry): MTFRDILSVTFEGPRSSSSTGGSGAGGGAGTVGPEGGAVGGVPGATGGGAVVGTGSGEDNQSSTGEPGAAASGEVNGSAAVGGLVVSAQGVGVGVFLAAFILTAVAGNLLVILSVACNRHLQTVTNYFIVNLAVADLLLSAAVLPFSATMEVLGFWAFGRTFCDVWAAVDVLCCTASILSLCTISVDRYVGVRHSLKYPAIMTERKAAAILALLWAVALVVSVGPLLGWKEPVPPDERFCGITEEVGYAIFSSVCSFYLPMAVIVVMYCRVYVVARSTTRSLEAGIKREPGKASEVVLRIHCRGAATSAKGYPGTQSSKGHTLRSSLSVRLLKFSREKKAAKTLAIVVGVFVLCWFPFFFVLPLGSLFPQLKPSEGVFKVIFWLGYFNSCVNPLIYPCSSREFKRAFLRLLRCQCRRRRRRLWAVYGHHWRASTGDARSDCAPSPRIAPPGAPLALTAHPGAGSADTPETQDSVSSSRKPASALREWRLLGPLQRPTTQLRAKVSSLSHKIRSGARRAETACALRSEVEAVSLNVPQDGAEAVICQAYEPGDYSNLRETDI
T1 sequence (P43140 whole entry): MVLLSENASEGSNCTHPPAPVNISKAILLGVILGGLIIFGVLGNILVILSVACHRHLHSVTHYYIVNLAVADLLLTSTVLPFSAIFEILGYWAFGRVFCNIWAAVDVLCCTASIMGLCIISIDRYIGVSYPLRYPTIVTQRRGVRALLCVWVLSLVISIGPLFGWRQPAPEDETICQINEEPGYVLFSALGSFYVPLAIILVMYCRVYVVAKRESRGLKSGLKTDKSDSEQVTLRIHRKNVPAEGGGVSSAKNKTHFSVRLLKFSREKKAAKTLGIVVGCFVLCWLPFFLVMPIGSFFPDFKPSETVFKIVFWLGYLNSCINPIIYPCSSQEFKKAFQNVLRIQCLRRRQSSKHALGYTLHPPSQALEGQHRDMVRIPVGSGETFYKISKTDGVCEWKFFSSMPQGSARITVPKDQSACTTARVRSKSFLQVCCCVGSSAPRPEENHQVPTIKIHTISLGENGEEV
Summary of the method: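 Rat brain membranes; displacement of [3H]-prazosin at 4–6 concentrations, each point in duplicate. IC50 from displacement curves fitted by nonlinear least-squares regression.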

[11] = Ratio of drug level in rat brain to plasma by LC-MS/MS analysis; format: ADME
Summary of the method: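 Rats (n = 3 per dose) received a 4 mg/kg single iv bolus via the tail vein or 30 mg/kg ip, in 2% dimethyl acetamide/98% 5% 2-hydroxypropyl cyclodextrin, after an overnight fast. Plasma was taken at 5–240 min. Brain was homogenized in 50 mM phosphate buffer. Samples were extracted with 5 volumes of cold acetonitrile and read by LC-MS/MS (MRM) against a standard curve.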

Rattus norvegicus [12] = test: Anticonvulsant activity in Sprague-Dawley rat assessed as inhibition of electroshock-induced tonic hind limb extension at 100 mg/kg, ip administered 30 mins before electroshock; format: functional, organism-based; set-up: dose 100 mg/kg; settings: Hindlimb
Summary of the method: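 Male Sprague–Dawley rats, 100–125 g, with 1% lidocaine dropped into each conjunctiva before maximal electroshock. Compound given ip in DMSO 30 min before the stimulus. Tested on three consecutive days: untreated on days 1 and 3, compound on day 2. Duration of tonic hind limb extension scored visually. Vehicle served as negative control and carbamazepine 60 mg/kg as positive control. ANOVA with Bonferroni post hoc test.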

[13] = Protein binding in human plasma; format: ADME, cell-free; settings: read-out: PPB (converted)

CS(=O)(=O)Nc1ccc(OC[C@@H](O)CNCCc2ccc(Cl)c(Cl)c2)cc1
Activity [1]: inactive
IC50 [2]: > 5 µM
IC50 [3]: > 3 µM
Activity (Rattus norvegicus [4]): inactive
Activity [5]: inactive
fraction unbound [6]: 0.12
Activity [7]: 53 nM
Activity [8]: inactive
IC50 [9]: > 3 µM
IC50 [10]: 2.4 µM
Ratio [11]: < 0.05
Activity (Rattus norvegicus [12]): Active
fraction unbound [13]: 0.02
